Reference: ChEMBL document CHEMBL1124459, “Activity of aromatic substituted phenylpiperazines lacking affinity for dopamine binding sites in a preclinical test of antipsychotic efficacy” (J Med Chem, 1989)

Legend:
[1] = target: Serotonin 1 (5-HT1) receptor (Rattus norvegicus, UniProt P28564+P30940+P19327+P28565); experiment: Binding affinity in radioreceptor binding assay by using [3H]5-HT radioligand against 5-hydroxytryptamine 1 receptor; format: protein assay
[2] = target: T1, 5-hydroxytryptamine receptor 1B (Rattus norvegicus, UniProt P28564); experiment: Binding affinity determined in radioreceptor binding assay by using [3H]5-HT radioligand against 5-hydroxytryptamine 1B receptor
Outline: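 Rat cortical tissue labelled with [3H]serotonin. The incubation medium included 8-OH-DPAT at 100 nM final. Run in duplicate, with one to five concentration–response curves per compound.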

[3] = target: T2, 5-hydroxytryptamine receptor 1A (Rattus norvegicus, UniProt P19327)
T2 sequence (P19327 whole entry): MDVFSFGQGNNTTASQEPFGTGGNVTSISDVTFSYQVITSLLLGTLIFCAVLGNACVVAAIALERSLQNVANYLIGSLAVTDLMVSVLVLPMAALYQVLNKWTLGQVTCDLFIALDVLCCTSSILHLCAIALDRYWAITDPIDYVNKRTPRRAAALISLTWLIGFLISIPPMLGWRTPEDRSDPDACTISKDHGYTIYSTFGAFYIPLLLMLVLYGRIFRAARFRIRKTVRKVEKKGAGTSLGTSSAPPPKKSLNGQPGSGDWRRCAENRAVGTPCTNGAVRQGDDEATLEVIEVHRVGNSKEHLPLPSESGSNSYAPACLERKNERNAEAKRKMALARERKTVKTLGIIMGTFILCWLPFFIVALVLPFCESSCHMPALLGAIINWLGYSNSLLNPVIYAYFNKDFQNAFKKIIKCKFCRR

[4] = target: Serotonin 2 (5-HT2) receptor (Rattus norvegicus, UniProt P30994+P08909+P14842); experiment: Binding affinity in radioreceptor binding assay by using [3H]5-HT radioligand against 5-hydroxytryptamine 2 receptor; format: protein assay
[5] = target: T3, Adrenergic receptor alpha-1 (Rattus norvegicus, UniProt P15823+P23944+P43140); experiment: Binding affinity against rat Alpha-1 adrenergic receptor.; format: protein assay
T3 sequence (P15823 whole entry): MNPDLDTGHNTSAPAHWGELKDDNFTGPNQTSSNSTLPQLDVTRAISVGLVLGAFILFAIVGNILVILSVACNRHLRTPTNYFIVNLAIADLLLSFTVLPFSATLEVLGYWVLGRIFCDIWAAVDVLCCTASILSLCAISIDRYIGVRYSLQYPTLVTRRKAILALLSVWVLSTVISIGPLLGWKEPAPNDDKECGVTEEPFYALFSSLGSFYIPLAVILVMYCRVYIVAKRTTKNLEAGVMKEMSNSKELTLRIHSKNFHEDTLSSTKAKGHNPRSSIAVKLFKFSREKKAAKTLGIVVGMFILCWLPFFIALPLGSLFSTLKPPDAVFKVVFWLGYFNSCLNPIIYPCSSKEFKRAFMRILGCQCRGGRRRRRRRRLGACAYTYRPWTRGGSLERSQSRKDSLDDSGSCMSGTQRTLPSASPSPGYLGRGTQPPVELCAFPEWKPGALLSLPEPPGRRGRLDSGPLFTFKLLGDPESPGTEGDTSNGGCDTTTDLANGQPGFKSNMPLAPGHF
T3 sequence (P23944 whole entry): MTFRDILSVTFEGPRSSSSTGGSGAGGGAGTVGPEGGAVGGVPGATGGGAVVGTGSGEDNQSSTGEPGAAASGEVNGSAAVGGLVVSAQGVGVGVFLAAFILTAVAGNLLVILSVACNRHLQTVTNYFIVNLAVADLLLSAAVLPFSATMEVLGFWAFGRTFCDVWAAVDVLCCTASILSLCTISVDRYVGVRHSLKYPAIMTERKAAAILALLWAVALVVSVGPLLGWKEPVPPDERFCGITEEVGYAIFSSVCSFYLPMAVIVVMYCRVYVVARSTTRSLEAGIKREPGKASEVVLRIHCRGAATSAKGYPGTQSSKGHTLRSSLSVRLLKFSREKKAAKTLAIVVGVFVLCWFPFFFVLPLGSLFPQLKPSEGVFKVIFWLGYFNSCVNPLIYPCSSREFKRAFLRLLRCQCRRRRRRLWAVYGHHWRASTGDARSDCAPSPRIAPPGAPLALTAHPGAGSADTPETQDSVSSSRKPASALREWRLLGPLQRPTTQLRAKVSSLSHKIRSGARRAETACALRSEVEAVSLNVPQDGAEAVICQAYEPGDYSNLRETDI
T3 sequence (P43140 whole entry): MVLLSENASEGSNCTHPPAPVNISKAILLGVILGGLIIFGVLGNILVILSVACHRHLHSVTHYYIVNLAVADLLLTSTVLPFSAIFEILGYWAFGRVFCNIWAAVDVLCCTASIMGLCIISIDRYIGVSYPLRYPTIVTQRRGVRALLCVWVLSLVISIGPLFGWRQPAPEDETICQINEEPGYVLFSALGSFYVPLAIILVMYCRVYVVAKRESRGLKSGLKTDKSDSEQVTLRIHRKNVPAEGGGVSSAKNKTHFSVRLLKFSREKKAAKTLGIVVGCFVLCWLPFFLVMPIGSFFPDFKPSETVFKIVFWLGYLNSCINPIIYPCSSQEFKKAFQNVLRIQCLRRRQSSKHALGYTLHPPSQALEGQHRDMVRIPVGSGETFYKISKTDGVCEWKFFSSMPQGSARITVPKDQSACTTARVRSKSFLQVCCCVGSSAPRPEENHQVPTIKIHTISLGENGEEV

[6] = target: T4, D(1A) dopamine receptor (Rattus norvegicus, UniProt P18901); experiment: Binding affinity at rat Dopamine receptor D1 by [3H]SCH-23390 displacement.
Outline: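 Rat striatal tissue suspended in 20 mM NaHepes without sucrose, at 250 volumes of the tissue weight. Labelled with [3H]SCH-23390 added as a 3 nM solution. Nonspecific binding set with unlabelled SCH-23390 added as a 30 μM solution. Incubated 20 min. Run in duplicate, with one to five concentration–response curves per compound.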

[7] = target: T5, D(2) dopamine receptor (Rattus norvegicus, UniProt P61169); experiment: Binding affinity against rat Dopamine receptor D2.
[8] = test system: Rattus norvegicus; experiment: Effective dose in blocking conditioned avoidance responding (CAR) in the rat when administered intraperitoneally; format: functional; settings: ip
Outline: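 Rats trained on a discrete-trial single-lever conditioned avoidance task, dosed ip and tested at the time of peak effect. Each dose was given to 6–12 rats. CAR reduction and loss of escape responding were recorded.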

[9] = target: T2, 5-hydroxytryptamine receptor 1A; experiment: Binding affinity in radioreceptor binding assay by using [3H]5-HT radioligand against 5-hydroxytryptamine 1A receptor
[10] = target: T1, 5-hydroxytryptamine receptor 1B; experiment: Binding affinity in radioreceptor binding assay by using [3H]5-HT radioligand against 5-hydroxytryptamine 1B receptor
Outline: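 Rat cortical membranes; [3H]serotonin as ligand, as in the 5-HT-1 assay, with 8-OH-DPAT added at 100 nM final to the incubation medium; assays run in duplicate; one to five concentration-response curves per compound.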

[11] = target: T4, D(1A) dopamine receptor; experiment: Binding affinity in radioreceptor binding assay by using [3H]5-HT radioligand against Dopamine receptor D1
[12] = target: T5, D(2) dopamine receptor; experiment: Binding affinity in radioreceptor binding assay by using [3H]5-HT radioligand against Dopamine receptor D2
[13] = organism: Rattus norvegicus; experiment: The percent loss of escape responding was determined for the estimated effective dose 50 values for CAR block; format: functional

T1 sequence (P28564 whole entry): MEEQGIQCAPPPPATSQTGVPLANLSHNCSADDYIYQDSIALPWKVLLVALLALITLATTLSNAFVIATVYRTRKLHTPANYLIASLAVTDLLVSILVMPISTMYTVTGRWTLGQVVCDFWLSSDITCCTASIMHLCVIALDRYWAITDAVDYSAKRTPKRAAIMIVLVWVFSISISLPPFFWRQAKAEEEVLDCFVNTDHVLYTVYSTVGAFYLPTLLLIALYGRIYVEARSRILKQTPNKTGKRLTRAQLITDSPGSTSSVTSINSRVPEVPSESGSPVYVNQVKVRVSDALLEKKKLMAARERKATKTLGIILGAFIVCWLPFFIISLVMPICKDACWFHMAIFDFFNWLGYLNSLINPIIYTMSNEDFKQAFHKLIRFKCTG
T4 sequence (P18901 whole entry): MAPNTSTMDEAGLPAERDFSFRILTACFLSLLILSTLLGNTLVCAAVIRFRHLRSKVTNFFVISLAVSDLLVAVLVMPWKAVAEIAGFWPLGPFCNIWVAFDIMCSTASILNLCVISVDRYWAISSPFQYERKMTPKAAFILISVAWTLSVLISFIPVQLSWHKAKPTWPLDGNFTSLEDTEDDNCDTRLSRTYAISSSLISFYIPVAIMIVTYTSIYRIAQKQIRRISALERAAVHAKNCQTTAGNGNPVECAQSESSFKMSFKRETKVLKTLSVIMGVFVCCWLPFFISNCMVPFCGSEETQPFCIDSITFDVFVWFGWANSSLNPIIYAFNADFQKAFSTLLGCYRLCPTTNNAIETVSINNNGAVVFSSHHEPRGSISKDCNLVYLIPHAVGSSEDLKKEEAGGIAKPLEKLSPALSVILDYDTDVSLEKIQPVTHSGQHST
T5 sequence (P61169 whole entry): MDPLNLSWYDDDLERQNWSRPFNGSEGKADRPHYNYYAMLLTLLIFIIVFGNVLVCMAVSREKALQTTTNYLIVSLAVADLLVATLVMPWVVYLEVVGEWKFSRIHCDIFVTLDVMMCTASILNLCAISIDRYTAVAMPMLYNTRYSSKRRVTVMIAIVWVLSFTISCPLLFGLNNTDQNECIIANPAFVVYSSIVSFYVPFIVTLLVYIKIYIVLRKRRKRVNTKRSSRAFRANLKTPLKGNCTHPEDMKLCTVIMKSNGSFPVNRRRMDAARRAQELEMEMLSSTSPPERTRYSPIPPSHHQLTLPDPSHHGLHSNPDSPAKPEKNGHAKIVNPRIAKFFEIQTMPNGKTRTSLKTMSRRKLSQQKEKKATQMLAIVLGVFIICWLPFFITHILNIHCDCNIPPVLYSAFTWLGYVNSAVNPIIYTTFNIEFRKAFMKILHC

| Structure (SMILES) | Ki [1] [µM] | Ki [2] [µM] | Ki [3] [µM] | Ki [4] [µM] | Ki [5] [µM] | Ki [6] [µM] | Ki [7] [µM] | ED50 [8] [mg/kg] | Ki [9] [µM] | Ki [10] [µM] | Ki [11] [µM] | Ki [12] [µM] | Loss [13] [%] |
| --- | --- | --- | --- | --- | --- | --- | --- | --- | --- | --- | --- | --- | --- |
| Oc1ccccc1N1CCNCC1 | 0.117 | 0.0742 | 0.0353 | > 1 | 0.516 | > 1 | > 1 | 26.2 |  |  |  |  |  |
| FC(F)(F)c1cccc(N2CCNCC2)c1 |  |  |  | 0.0311 | 0.337 |  |  | 2.6 | 0.0806 | 0.00225 | > 1 | 0.53 | 0.6 |
